pIC50: −log10 of the molar value.
What was measured:
HOS = assay: Antitumor activity against human HOS cells after 72 hrs by Calcein AM assay; format: functional, cell-based
Summary of the method: (§1)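 Cells grown in DMEM at 37 °C under 5% CO2. Compounds added after 12 h preincubation in 96-well plates, final 0.5-170 μM, with 0.6% final DMSO, then 72 h exposure. Viable cells stained with Calcein AM for 1 h and read at 485/538 nm. IC50 (concentration lethal to 50% of cells) taken from dose-response curves. Run in quadruplicate.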

Nicotiana tabacum [1] = assay: Cytokinin activity in tobacco assessed as stimulation of callus growth at 0.1 mmol/L relative to 6-Benzylaminopurine; format: functional
Summary of the method: (§2)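 Stimulation of tobacco callus growth. Compounds dissolved in DMSO, brought to 10^-3 M in water and diluted into medium (DMSO ≤0.2%). Range 10^-4 to 10^-8 M, five replicates per concentration, at least three independent repeats. Activity at the optimal concentration given relative to BAP's optimal response, taken as 100.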

G-361 = assay: Antitumor activity against human G361 cells after 72 hrs by Calcein AM assay; format: functional, cell-based; conditions: G-361, 72 h; summary of the method: as §1
K562 = assay: Antitumor activity against human K562 cells after 72 hrs by Calcein AM assay; format: functional, cell-based; conditions: K562, 72 h; summary of the method: as §1
CCRF-CEM = assay: Antitumor activity against human CEM cells after 72 hrs by Calcein AM assay; format: functional, cell-based; summary of the method: as §1
B16 = assay: Antitumor activity against mouse B16 cells after 72 hrs by Calcein AM assay; format: functional, cell-based; conditions: B16, 72 h; summary of the method: as §1
[2] = Antitumor activity against human MCF cells after 72 hrs by Calcein AM assay; format: functional, cell-based; summary of the method: as §1
Amaranthus [3] = assay: Cytokinin activity in Amaranthus cotyledons assessed as dark induction of betacyanin synthesis at 0.1 mmol/L relative to 6-Benzylaminopurine; format: functional
Summary of the method: (§3)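 Dark induction of betacyanin in excised Amaranthus cotyledons. DMSO stock brought to 10^-3 M in water, diluted into assay medium (DMSO ≤0.2%). Tested over 10^-4 to 10^-8 M, five replicates per concentration, assay repeated at least three times. Response at the optimal concentration expressed relative to BAP at its optimum (set to 100).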

Triticum aestivum [4] = assay: Cytokinin activity in wheat assessed as retention of chlorophyll in excised wheat leaves at 0.1 mmol/L relative to 6-Benzylaminopurine by senescence assay; format: functional
Summary of the method: (§4)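 Senescence assay measuring chlorophyll retention in excised wheat leaves. DMSO stocks brought to 10^-3 M with water, then diluted in assay medium to a final DMSO of at most 0.2%. Concentrations 10^-4 to 10^-8 M, quintuplicate, repeated at least three times. Response at the optimal concentration normalised to BAP optimum = 100.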

HL-60 = assay: Antitumor activity against human HL60 cells after 72 hrs by Calcein AM assay; format: functional, cell-based; conditions: HL-60, 72 h; summary of the method: as §1
[5] = Cytotoxicity against mouse NIH 3T3 cells after 72 hrs by Calcein AM assay; format: cell-based; conditions: NIH3T3, 72 h; summary of the method: as §1
Triticum aestivum [6] = assay: Cytokinin activity in wheat assessed as retention of chlorophyll in excised wheat leaves at 0.01 mmol/L relative to 6-Benzylaminopurine by senescence assay; format: functional; summary of the method: as §4
Nicotiana tabacum [7] = assay: Cytokinin activity in tobacco assessed as stimulation of callus growth at 0.01 mmol/L relative to 6-Benzylaminopurine; format: functional; summary of the method: as §2
Triticum aestivum [8] = assay: Cytokinin activity in wheat assessed as retention of chlorophyll in excised wheat leaves at 0.1 umol/L relative to 6-Benzylaminopurine by senescence assay; format: functional; summary of the method: as §4
Nicotiana tabacum [9] = assay: Cytokinin activity in tobacco assessed as stimulation of callus growth at 1 umol/L relative to 6-Benzylaminopurine; format: functional; summary of the method: as §2
[10] = biological target: Histidine kinase 4 (Arabidopsis thaliana) (UniProt Q9C5U0); assay: Activation of Arabidopsis thaliana CRE1/AHK4 cytokinin receptor relative to trans-zeatin; set-up: concentration or dose not given beside the values
Summary of the method: (§5)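 E. coli KMI001 carrying pSTV28-AHK3 or pIN-III-AHK4, precultured overnight at 25 °C in M9 + 0.1% casamino acids to OD600 ~1. Diluted 1:600, compound or solvent added, then incubated at 25 °C for 28 h (AHK3) or 17 h (CRE1/AHK4). Supernatant incubated with 4-methylumbelliferyl β-D-galactoside for 1 h at 37 °C and stopped with Na2CO3. Fluorescence read at 365/460 nm. β-galactosidase expressed as nmol 4-MU × OD600⁻¹ × h⁻¹.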

Amaranthus [11] = assay: Cytokinin activity in Amaranthus cotyledons assessed as dark induction of betacyanin synthesis at 0.01 mmol/L relative to 6-Benzylaminopurine; format: functional; summary of the method: as §3
[12] = biological target: T1, Histidine kinase 3 (Arabidopsis thaliana) (UniProt Q9C5U1); assay: Activation of Arabidopsis thaliana AHK3 cytokinin receptor relative to trans-zeatin; set-up: concentration or dose not given beside the values; summary of the method: as §5
T1 sequence (whole entry): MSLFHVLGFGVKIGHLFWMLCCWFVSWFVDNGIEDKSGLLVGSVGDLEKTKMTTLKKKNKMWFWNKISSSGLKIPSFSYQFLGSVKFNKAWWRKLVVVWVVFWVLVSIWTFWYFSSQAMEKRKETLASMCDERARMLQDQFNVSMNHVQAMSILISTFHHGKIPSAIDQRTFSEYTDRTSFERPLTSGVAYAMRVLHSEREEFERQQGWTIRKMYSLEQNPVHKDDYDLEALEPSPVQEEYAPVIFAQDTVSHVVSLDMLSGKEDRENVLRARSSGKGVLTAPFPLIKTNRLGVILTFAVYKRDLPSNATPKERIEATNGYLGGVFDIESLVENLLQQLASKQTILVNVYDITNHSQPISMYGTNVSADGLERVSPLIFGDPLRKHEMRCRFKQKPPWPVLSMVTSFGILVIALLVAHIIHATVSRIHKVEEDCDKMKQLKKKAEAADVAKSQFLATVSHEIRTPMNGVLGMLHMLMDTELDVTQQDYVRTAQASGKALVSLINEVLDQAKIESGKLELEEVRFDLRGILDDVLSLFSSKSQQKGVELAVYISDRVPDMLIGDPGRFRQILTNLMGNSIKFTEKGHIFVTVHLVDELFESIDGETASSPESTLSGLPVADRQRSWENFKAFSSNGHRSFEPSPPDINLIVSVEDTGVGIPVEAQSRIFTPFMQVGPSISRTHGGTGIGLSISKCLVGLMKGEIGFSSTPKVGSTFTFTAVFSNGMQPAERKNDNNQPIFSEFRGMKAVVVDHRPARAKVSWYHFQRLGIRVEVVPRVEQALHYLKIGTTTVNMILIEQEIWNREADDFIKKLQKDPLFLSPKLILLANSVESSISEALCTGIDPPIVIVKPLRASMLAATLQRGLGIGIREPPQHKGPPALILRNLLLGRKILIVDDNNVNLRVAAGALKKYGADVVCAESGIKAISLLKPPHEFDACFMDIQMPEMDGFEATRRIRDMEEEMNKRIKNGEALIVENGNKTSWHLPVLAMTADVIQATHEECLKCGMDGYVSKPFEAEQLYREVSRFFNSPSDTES

Chain of Histidine kinase 4 (Arabidopsis thaliana) (Q9C5U0 whole entry): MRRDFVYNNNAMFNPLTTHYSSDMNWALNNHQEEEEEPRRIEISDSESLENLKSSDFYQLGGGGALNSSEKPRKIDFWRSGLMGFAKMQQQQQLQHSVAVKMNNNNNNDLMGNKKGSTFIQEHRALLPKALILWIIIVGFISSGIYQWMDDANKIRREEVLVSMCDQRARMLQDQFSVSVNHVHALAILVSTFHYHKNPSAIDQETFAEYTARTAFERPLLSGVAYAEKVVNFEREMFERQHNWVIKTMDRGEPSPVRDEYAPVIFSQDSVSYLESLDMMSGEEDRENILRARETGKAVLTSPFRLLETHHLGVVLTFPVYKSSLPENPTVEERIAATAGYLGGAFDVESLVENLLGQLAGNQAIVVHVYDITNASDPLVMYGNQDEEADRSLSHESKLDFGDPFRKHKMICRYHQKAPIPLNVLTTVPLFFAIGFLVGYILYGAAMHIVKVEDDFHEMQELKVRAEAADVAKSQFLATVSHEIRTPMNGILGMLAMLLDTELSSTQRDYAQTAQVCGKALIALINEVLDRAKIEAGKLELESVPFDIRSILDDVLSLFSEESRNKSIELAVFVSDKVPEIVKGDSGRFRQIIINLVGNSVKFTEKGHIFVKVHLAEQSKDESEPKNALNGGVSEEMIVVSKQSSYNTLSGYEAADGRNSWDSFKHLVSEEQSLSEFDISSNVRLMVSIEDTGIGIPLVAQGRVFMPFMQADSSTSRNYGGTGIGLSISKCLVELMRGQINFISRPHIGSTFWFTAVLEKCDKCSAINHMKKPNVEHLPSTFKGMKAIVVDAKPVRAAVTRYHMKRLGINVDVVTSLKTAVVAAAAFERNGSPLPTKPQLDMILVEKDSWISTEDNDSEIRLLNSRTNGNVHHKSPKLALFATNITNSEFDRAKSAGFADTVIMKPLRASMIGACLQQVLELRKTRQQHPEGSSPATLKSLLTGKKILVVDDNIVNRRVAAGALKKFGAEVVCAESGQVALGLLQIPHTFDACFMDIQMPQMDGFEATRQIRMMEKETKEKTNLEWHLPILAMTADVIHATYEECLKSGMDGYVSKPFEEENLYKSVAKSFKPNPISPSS

Structure (SMILES) | pIC50 (HOS) | pIC50 (G-361) | pIC50 (K562) | pIC50 (CCRF-CEM) | pIC50 (B16) | pIC50 [2] | pIC50 (HL-60) | Activity [10] [%] | Activity [12] [%] | Activity (Nicotiana tabacum [1]) [%] | Activity (Amaranthus [3]) [%] | Activity (Triticum aestivum [4]) [%] | pIC50 [5] | Activity (Triticum aestivum [6]) [%] | Activity (Nicotiana tabacum [7]) [%] | Activity (Triticum aestivum [8]) [%] | Activity (Nicotiana tabacum [9]) [%] | Activity (Amaranthus [11]) [%]
OC[C@H]1O[C@@H](n2cnc3c(NCc4ccc(O)c(O)c4)ncnc32)[C@H](O)[C@@H]1O | – | – | – | – | – | – | – | – | – | – | 8 | – | – | – | – | 17 | 4 | –
OC[C@H]1O[C@@H](n2cnc3c(NCc4ccc(Cl)cc4Cl)ncnc32)[C@H](O)[C@@H]1O | < 3.78 | 3.89 | 3.97 | 4.06 | < 3.78 | 3.90 | 4.02 | – | – | – | 3 | – | – | 5 | 70 | – | – | –

More lines, main results first:

pIC50 (HOS) | pIC50 (G-361) | pIC50 (K562) | pIC50 (CCRF-CEM) | pIC50 (B16) | pIC50 [2] | pIC50 (HL-60) | Activity [10] [%] | Activity [12] [%] | Structure (SMILES) | Activity (Nicotiana tabacum [1]) [%] | Activity (Amaranthus [3]) [%] | Activity (Triticum aestivum [4]) [%] | pIC50 [5] | Activity (Triticum aestivum [6]) [%] | Activity (Nicotiana tabacum [7]) [%] | Activity (Triticum aestivum [8]) [%] | Activity (Nicotiana tabacum [9]) [%] | Activity (Amaranthus [11]) [%]
< 3.78 | < 3.78 | 4.78 | 5.72 | < 3.78 | < 3.78 | 4.82 | – | – | Cc1ccc(O)c(CNc2ncnc3c2ncn3[C@@H]2O[C@H](CO)[C@@H](O)[C@H]2O)c1 | 7 | 58 | 164 | – | – | – | – | – | –
< 3.78 | < 3.78 | 5.00 | 4.91 | < 3.78 | < 3.78 | 5.18 | – | – | OC[C@H]1O[C@@H](n2cnc3c(NCc4ccccc4Br)ncnc32)[C@H](O)[C@@H]1O | – | 147 | – | < 3.78 | 86 | 100 | – | – | –
< 3.78 | < 3.78 | 5.05 | 5.49 | < 3.78 | < 3.78 | 5.64 | 0.12 | 0.04 | COc1ccccc1CNc1ncnc2c1ncn2[C@@H]1O[C@H](CO)[C@@H](O)[C@H]1O | – | – | 198 | 3.85 | – | 108 | – | – | 86
